From ChEMBL document CHEMBL1821681, “Synthesis and biological evaluation of derivatives of 4-deoxypodophyllotoxin as antitumor agents” (Eur J Med Chem, 2011)

Assays:
A549 [1] = experiment: Cytotoxicity against human A549 cells after 48 hrs by MTT assay; type: functional, cell-based; settings: A549, 48 h
Procedure, shortened: (§1)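 Cells kept at 37 °C under 5% CO2, plated and allowed to attach for 24 h, then exposed in quadruplicate wells for 48 h to five saline-dissolved concentrations. IC50 is the mean of three independent experiments.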

SiHa = experiment: Cytotoxicity against human SiHa cells after 48 hrs by MTT assay; type: functional, cell-based; procedure, shortened: as §1
HeLa = experiment: Cytotoxicity against human HeLa cells after 48 hrs by MTT assay; type: functional, cell-based; procedure, shortened: as §1
A549 [2] = experiment: Induction of cell cycle arrest in human A549 cells assessed as accumulation at G1 phase at 0.5 uM after 48 hrs using propidium iodide staining by FACS analysis (reference value: 59.9 %); type: functional
A549 [3] = experiment: Induction of cell cycle arrest in human A549 cells assessed as accumulation at S phase at 0.5 uM after 48 hrs using propidium iodide staining by FACS analysis (reference value: 36.7 %); type: functional
A549 [4] = experiment: Induction of cell cycle arrest in human A549 cells assessed as accumulation at sub-G1 phase at 0.5 uM after 48 hrs using propidium iodide staining by FACS analysis (reference value: 21.7 %); type: functional
A549 [5] = experiment: Induction of cell cycle arrest in human A549 cells assessed as accumulation at G2/M phase at 0.1 uM after 48 hrs using propidium iodide staining by FACS analysis (reference value: 3.2 %); type: functional
A549 [6] = experiment: Induction of cell cycle arrest in human A549 cells assessed as accumulation at S phase at 0.1 uM after 48 hrs using propidium iodide staining by FACS analysis (reference value: 36.7 %); type: functional
A549 [7] = experiment: Induction of cell cycle arrest in human A549 cells assessed as accumulation at G1 phase at 0.1 uM after 48 hrs using propidium iodide staining by FACS analysis (reference value: 59.9 %); type: functional
A549 [8] = experiment: Induction of cell cycle arrest in human A549 cells assessed as accumulation at sub-G1 phase at 0.1 uM after 48 hrs using propidium iodide staining by FACS analysis (reference value: 21.7 %); type: functional

SMILES	IC50 (A549 [1])	IC50 (SiHa)	IC50 (HeLa)	Activity (A549 [2])	Activity (A549 [3])	Activity (A549 [4])	Activity (A549 [5])	Activity (A549 [6])	Activity (A549 [7])	Activity (A549 [8])
COc1cc([C@@H]2c3cc4c(cc3C[C@H]3COC(=O)[C@@H]32)OCO4)cc(OC)c1OC(=O)NCC(=O)N1CCN(C)CC1	3960 nM	4970 nM	703 nM	–	–	–	–	–	–	–
COc1cc([C@@H]2c3cc4c(cc3C[C@H]3COC(=O)[C@@H]32)OCO4)cc(OC)c1OC(=O)NCC(=O)N1CCN(c2ccc(O)cc2)CC1	2390 nM	4760 nM	7010 nM	–	–	–	–	–	–	–
COc1cc([C@@H]2c3cc4c(cc3C[C@H]3COC(=O)[C@@H]32)OCO4)cc(OC)c1OC(=O)NCC(=O)N1CCN(C2CCCC2)CC1	1720 nM	135 nM	3070 nM	–	–	–	–	–	–	–
COc1cc([C@@H]2c3cc4c(cc3C[C@H]3COC(=O)[C@@H]32)OCO4)cc(OC)c1OC(=O)N[C@@H](Cc1ccccc1)C(=O)N1CCNCC1	80.2 nM	160 nM	433 nM	–	–	–	–	–	–	–
COc1cc([C@@H]2c3cc4c(cc3C[C@H]3COC(=O)[C@@H]32)OCO4)cc(OC)c1OC(=O)N[C@@H](CCSC)C(=O)N1CCN(c2ccc([N+](=O)[O-])cc2)CC1	183 nM	160 nM	191 nM	–	–	–	–	–	–	–
COc1cc([C@@H]2c3cc4c(cc3C[C@H]3COC(=O)[C@@H]32)OCO4)cc(OC)c1OC(=O)N[C@H](CCSC)C(=O)N1CCNCC1	208 nM	83.9 nM	203 nM	–	–	–	–	–	–	–
COc1cc([C@@H]2c3cc4c(cc3C[C@H]3COC(=O)[C@@H]32)OCO4)cc(OC)c1O [4'-DEMETHYLDEOXYPODOPHYLLOTOXIN]	3750 nM	2070 nM	7430 nM	–	–	–	–	–	–	–
COc1cc([C@@H]2c3cc4c(cc3C[C@H]3COC(=O)[C@@H]32)OCO4)cc(OC)c1OC [DESOXYPODOPHYLLOTOXIN]	470 nM	10200 nM	36000 nM	85.5%	1.4%	13.1%	–	–	–	–
COc1cc([C@@H]2c3cc4c(cc3[C@@H](O[C@@H]3O[C@@H]5CO[C@@H](C)O[C@H]5[C@H](O)[C@H]3O)[C@H]3COC(=O)[C@H]23)OCO4)cc(OC)c1O [ETOPOSIDE]	14800 nM	30700 nM	50600 nM	–	–	–	10.5%	59.4%	26%	4.1%
